Most compounds without a hit are left out; they make up all but 1.9% or so of the library.
PP5 inh: blocks human protein phosphatase 5 activity; purified PP5c, OMFP substrate fluorescence; inhibition, % at 6.7 µM; hit rate 0.18% among 320,000;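 active = inhibition above the campaign's mean inhibition across all tested compounds plus 3 SD, cut at about 9.5% in these data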;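 note: 0% = DMSO only and 100% = 100 µM cantharidin control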
STEP block: inhibitors of human striatal-enriched phosphatase STEP; P54829; hit rate 0.25% among 360,000; inhibition, % at 20 µM; AID 588621; recombinant STEP, OMFP fluorogenic substrate, fluorescence;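 active = inhibition at 20 µM, scaled per plate between control wells, above about 37%, limit read from the data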;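 note: 0% = DMSO with enzyme and substrate and 100% = substrate only without enzyme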
Target sequence (P54829 whole entry, looked up): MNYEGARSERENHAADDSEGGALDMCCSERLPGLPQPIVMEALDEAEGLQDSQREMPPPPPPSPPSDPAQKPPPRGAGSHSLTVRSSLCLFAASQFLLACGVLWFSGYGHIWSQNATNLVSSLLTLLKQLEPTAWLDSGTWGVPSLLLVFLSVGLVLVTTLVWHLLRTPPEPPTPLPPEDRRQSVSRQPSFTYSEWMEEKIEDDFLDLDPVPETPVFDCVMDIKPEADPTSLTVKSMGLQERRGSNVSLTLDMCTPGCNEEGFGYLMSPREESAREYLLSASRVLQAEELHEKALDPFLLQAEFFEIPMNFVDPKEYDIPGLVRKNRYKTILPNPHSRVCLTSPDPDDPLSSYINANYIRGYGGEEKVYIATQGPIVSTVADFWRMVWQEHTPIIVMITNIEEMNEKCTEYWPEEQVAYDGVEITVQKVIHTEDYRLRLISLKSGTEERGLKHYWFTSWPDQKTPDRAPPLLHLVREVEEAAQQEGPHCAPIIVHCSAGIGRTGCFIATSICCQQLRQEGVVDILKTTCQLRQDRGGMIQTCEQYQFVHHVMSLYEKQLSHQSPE
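Material: STEP (striatal-enriched tyrosine phosphatase) enzyme, cell-free | Medium: 50 mM Bis-Tris pH 6.0 with 2.5 mM DTT and 0.005% Tween 20 | Read-out: Percent inhibition scaled to no-enzyme and uninhibited-enzyme controls, plate-pattern corrected | Signal: Fluorescence read at 480 nm ex / 540 nm em | Times: 20 min reaction, room temperature, in the dark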
LMPTP inh: blocks human LMPTP phosphatase; P24666; recombinant LMPTP-A, OMFP fluorogenic substrate, fluorescence intensity; inhibition, % at 20 µM; hit rate 0.22% among 360,000; AID 651560;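 active = compounds that cut the enzyme signal by at least half of the control window in the single-dose screen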;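 note: plate controls were DMSO wells with enzyme plus substrate for no effect and substrate without enzyme for full effect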
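Assay system: LMPTP-A phosphatase enzyme | Input: 0.625 nM enzyme | Also added: Fluorogenic phosphatase substrate OMFP at 400 µM final | Compound dosing: One test concentration per compound, 20 µM, with 3% DMSO overall | Schedule: 50 min enzyme reaction at room temperature, protected from light | Signal: Fluorescence intensity | Benchmarks: no-enzyme and uninhibited controls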
Scp-1 inhibitor: Scp-1 (human) phosphatase inhibition; Q9GZU7; Recombinant Scp1, phosphopeptide, malachite green phosphate absorbance; inhibition, % at 20 µM; hit rate 0.88% among 340,000; AID 493091;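 active = inhibition above about 50% at 20 µM, limit read from the data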;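 note: plate controls were DMSO wells with enzyme for no effect and wells lacking enzyme for full effect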
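Test system: SCP-1 catalytic domain; Buffer or medium: Acidic Tris acetate buffer with magnesium and detergent; Also added: Phosphorylated 17-residue peptide substrate; Compound: single 20 µM dose, 1% DMSO; Schedule: enzyme reaction 45 min at room temperature, colour 5 min, stabilisation 30 min; Signal: Phosphate-binding colour reagent, absorbance read at 630 nm.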
PP1 inh: counter-screen for PP5 inhibitors: inhibitors of human PP1-alpha. purified PP1alpha, OMFP fluorescence. hit rate 0.9% among 320,000. inhibition, % at 6.7 µM. P62136;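 active = inhibition above the mean inhibition of all tested compounds plus 3 SD, computed separately for each screening campaign, cut at about 15% in these data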
Starred values were filed as active, the others as inactive; . = no result given.

SMILES	PP5 inh	STEP block	LMPTP inh	Scp-1 inhibitor	PP1 inh
COc1ccc(Cl)cc1NC(=O)Nc1ccc(Br)cn1	4	0	1	-3	2
O=C(O)c1cc(-c2ccc(/C=C3\NC(=O)N(c4ccc(Cl)cc4)C3=O)o2)ccc1Cl	3	39	2	74*	-3
CCCCNC(=O)C(C1CCCCC1)N(CCN(C)C)C(=O)CCCN1C(=O)NC(c2ccc(-c3ccccc3)cc2)C(C(=O)OCc2ccccc2)=C1C (stereo not drawn)	.	.	.	4	.
O=c1cc(CSc2nnnn2-c2ccccc2)nc(Nc2ccc(F)cc2)[nH]1	2	13	34	5	15*
CC(=O)c1ccc(OCCCC(=O)Nc2cccc(S(=O)(=O)N(C)C)c2)cc1	1	-10	-2	-1	-2
CCc1ccc(OCC(=O)NC(=S)Nc2ccc(C(C)=O)cc2)c(Br)c1	1	1	-1	-2	10
O=C(Nc1cc(Cl)cc(Cl)c1)c1ccno1	-2	-3	0	-5	1
O=C(Nc1c2n(c(=S)n(-c3ccccc3)c1=O)CCCCC2)c1ccccc1	-2	5	-1	-3	0
Cc1cc2ccccn2c1C(=O)c1cc([N+](=O)[O-])cc([N+](=O)[O-])c1	2	6	2	-8	1
COc1ccc(NC(=O)Nc2nnc(CC(=O)NCc3ccccc3)s2)cc1	5	3	0	-4	16*
Cc1ccc(-n2nc3c(N4CCC(C(=O)NCc5ccccc5C)CC4)nnc(C)c3c2C)cc1	4	1	27	10	16*
Cc1cc(C)c2c(c1)NC(C(=O)O)C1CC=CC21 (stereo not drawn)	-5	36	43	72*	13
O=C(Cc1ccc(NC(=O)C2CCN(C(=O)c3ccccc3)CC2)cc1)Nc1cccc(C(=O)N2CCCCC2)c1	.	1	0	4	.
O=C(c1ccccc1F)N(NC(=O)C(O)(c1ccccc1)c1ccccc1)c1ccccc1	2	2	-2	-5	17*
O=C(Nc1nc(-c2ccccc2)nc2ccccc12)c1ccc(F)cc1	2	0	-1	1	16*
O=C(N/N=C/c1cn(-c2ccccc2)nc1-c1cc2ccccc2o1)c1ccncc1	3	-1	2	-8	3
Cc1cccc(NC(=S)N2CCN(S(=O)(=O)c3ccc(F)cc3)CC2)c1	-1	4	2	4	-3
Cc1nc(N=Nc2ccc(O)cc2)n[nH]1	1	1	-1	81*	0
O=C(O)COn1c(-c2ccccc2)nc2ccc([N+](=O)[O-])cc21	5	17	28	81*	3
CCOC(=O)CNS(=O)(=O)c1cc(-c2nn(C)c(=O)c3ccccc23)ccc1C	3	16	6	62*	2
CN(C)CCN1C(=O)C2C3C=CC(C3)C2C1=O (stereo not drawn)	2	-3	-1	-3	-1
COc1ccc(-c2c(C#Cc3ccsc3)c3ccccc3n2C)cc1	4	0	51*	46	-4
CNc1nc2c(-c3ccc(Cl)cc3)nnn2c2ccccc12	-1	4	76*	-7	2
CCN=C1S/C(=C\c2cn(CC(=O)NCc3ccco3)c3ccccc23)C(=O)N1CC	2	-2	1	-5	15*
CO/N=C(/C(=O)N[C@@H]1C(=O)N2C(C(=O)O)=CCS[C@H]12)c1cnc(N)s1	0	78*	14	.	1
SMILES	PP5 inh	STEP block	LMPTP inh	Scp-1 inhibitor	PP1 inh
CC(C)(C)N(Cc1ccccc1)C(=O)c1ccc2c(c1)OCCO2	3	3	-1	-3	0
COCCNC(=O)c1cc(Sc2nnc(C)s2)nc2ccccc12	2	.	.	.	-2
Cc1cc(N/N=C/c2ccc(O)cc2)nc(NS(=O)(=O)c2ccccc2)n1	1	41*	18	48	-3
O=C(C1=C(O)C(=O)N(CCN2CCOCC2)C1c1ccc(Cl)cc1)c1cc2ccccc2o1 (stereo not drawn)	4	9	1	-7	19*
COCCNc1nc(NCc2ccc(C)cc2C)c2sccc2n1	.	0	59*	.	.
COc1cccc(C(=O)Nc2ccc(-c3nc4ccccc4o3)c(O)c2)c1	4	-5	4	-8	16*
COc1ccccc1/C=N/NC(=O)c1ccc(CN2C(=O)c3cccc4cccc2c34)cc1	1	6	4	8	16*
O=C(Cn1cncc1-c1ccc([N+](=O)[O-])cc1)Nc1cccc2ccccc12	-1	2	6	13	21*
Cc1ccc(N2C(=O)c3cccc4c(N)ccc(c34)C2=O)c2cccnc12	-10	-23	40	67*	4
O=C(CSc1nccc(=O)[nH]1)NCc1ccc2c(c1)OCO2	2	1	0	1	16*
Cc1cc([N+](=O)[O-])cc(C)c1OCC(=O)N/N=C/c1ccc(OC(=O)c2ccccc2Br)cc1	1	3	-1	-5	16*
CC(=O)Nc1ccc(CNc2nc(NCC3CC3)nc3ccsc23)cc1	.	4	60*	.	.
Cc1ccccc1OCCC(=O)OCC(=O)NCCc1ccccc1	1	0	0	-2	-4
Cc1nc2c(=O)[nH]c(=S)[nH]c2[nH]c1=O	.	2	0	96*	.
CN(C)C(=O)c1c([N+](=O)[O-])ncn1C	0	-1	-1	-5	0
C=CCNc1nc2c(c(=O)n(C)c(=O)n2C)n1CCCCCC	0	-14	-1	-11	-2
O=C1NC(=S)S/C1=C\c1coc2ccccc2c1=O	0	0	-1	-1	2
CN1CCn2cnc(C(=O)NCc3ccc(CNC(=O)OC(C)(C)C)cc3)c2C1=O	.	4	-2	.	.
CCN1C(=O)[C@H]2[C@H]3CN=C(SCc4ccccc4)N3[C@@](Cc3ccccc3)(C(=O)OC)[C@H]2C1=O	.	1	-2	7	.
CCc1c(C(=O)NCCc2cccc(C)c2)[nH]c(C)c1C(C)=O	-2	-2	-3	-7	-2
C[n+]1cccc2c(Br)ccc([O-])c21	8	17	53*	-15	1
O=C(NCc1ccc(F)cc1)C(=O)c1cn(CC(=O)N2CCCC2)c2ccccc12	-1	-2	-1	-6	-5
CCn1cc(C(=O)O)c(=O)c2cc(F)c(N3CCN(C(=S)Nc4ccc(OC)cc4)CC3)cc21	1	-2	59*	-12	6
